# Assay results from ChEMBL document CHEMBL4725360, “Optimization of Acetazolamide-Based Scaffold as Potent Inhibitors of Vancomycin-Resistant Enterococcus” (J Med Chem, 2020).
# The source made the active and inactive calls. No cut-off for these calls is given here.
# Key:
# [1] = Plasma concentration in ICR mouse at 10 mg/kg, po administered via gavage and measured after 10 to 1440 mins by LC/MS/MS analysis; format: ADME, organism-based; settings: in vivo, time 10-1440 min
# Outline: (§1)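 Male ICR mice, 10 mg/kg single oral gavage; n = 3 mice per time point, 8 time points from 10 to 1440 min. Plasma taken by cardiac puncture and mixed with buffer containing oxybutynin internal standard. Samples diluted with acetonitrile, then LC/MS/MS on C18 with acetonitrile/water–formic acid mobile phases in MRM mode. Concentration read off a standard curve.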
# Enterococcus faecium [2] = assay: Antibacterial activity against Enterococcus faecium NR-31914 incubated for 18 to 20 hrs under aerobic condition by CLSI protocol based broth microdilution assay; format: functional; settings: time hrs 18-20
# Outline: (§2)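 Broth microdilution per CLSI. Strains grown aerobically overnight on trypticase soy agar at 37 °C. Inoculum set to 0.5 McFarland, diluted in trypticase soy broth to about 5 × 10⁵ CFU/mL. Agents serially diluted, plates incubated aerobically at 37 °C for 18–20 h. MIC is the lowest concentration with no visible growth. Compound stocks 10 mg/mL in DMSO.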
# [3] = Drug excretion in ICR mouse at 10 mg/kg, po administered via gavage and measured after 1440 mins by LC/MS/MS analysis; format: ADME, organism-based; settings: in vivo, read-out: Drug excretion
# [4] = Tmax in ICR mouse at 10 mg/kg, po administered via gavage and measured after 10 to 1440 mins by LC/MS/MS analysis; format: ADME, organism-based; settings: in vivo, time 10-1440 min; outline: as §1
# Enterococcus faecium [5] = assay: Antibacterial activity against Enterococcus faecium NR-32052 incubated for 18 to 20 hrs under aerobic condition by CLSI protocol based broth microdilution assay; format: functional; settings: time hrs 18-20; outline: as §2
# [6] = MRT in ICR mouse at 10 mg/kg, po administered via gavage and measured after 10 to 1440 mins by LC/MS/MS analysis; format: ADME, organism-based; settings: in vivo, time 10-1440 min; outline: as §1
# Enterococcus faecium [7] = assay: Inhibition of carbonic anhydrase in Enterococcus faecium ATCC 700221 assessed as antibacterial activity incubated for 18 to 20 hrs in presence of 5% CO2 by CLSI protocol based broth microdilution assay; settings: time hrs 18-20
# Outline: (§3)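 CLSI broth microdilution: inoculum about 5 × 10⁵ CFU/mL in trypticase soy broth with serial dilutions of agents. Paired plates incubated at 37 °C for 18–20 h, one set in ambient air ("normal"), the other under 5% CO₂. MIC is the lowest concentration completely inhibiting visible growth.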
# Enterococcus faecium [8] = assay: Antibacterial activity against Enterococcus faecium NR-31971 incubated for 18 to 20 hrs under aerobic condition by CLSI protocol based broth microdilution assay; format: functional; settings: time hrs 18-20; outline: as §2
# Enterococcus faecium [9] = assay: Antibacterial activity against Enterococcus faecium NR-31972 incubated for 18 to 20 hrs under aerobic condition by CLSI protocol based broth microdilution assay; format: functional; settings: time hrs 18-20; outline: as §2
# [10] = AUC(0 to infinity) in ICR mouse at 10 mg/kg, po administered via gavage and measured after 10 to 1440 mins by LC/MS/MS analysis; format: ADME, organism-based; design: route oral, dose 10 mg/kg, time 10-1440; settings: in vivo; outline: as §1
# Enterococcus faecium [11] = assay: Antibacterial activity against Enterococcus faecium NR-31903 incubated for 18 to 20 hrs under aerobic condition by CLSI protocol based broth microdilution assay; format: functional; settings: time hrs 18-20; outline: as §2
# Enterococcus faecium [12] = assay: Antibacterial activity against Enterococcus faecium HM965 incubated for 18 to 20 hrs under aerobic condition by CLSI protocol based broth microdilution assay; format: functional; settings: time hrs 18-20; outline: as §2
# Enterococcus faecalis [13] = assay: Antibacterial activity against Enterococcus faecalis HM-335 incubated for 18 to 20 hrs under aerobic condition by CLSI protocol based broth microdilution assay; format: functional; settings: time hrs 18-20; outline: as §2
# Enterococcus faecium [14] = assay: Antibacterial activity against Enterococcus faecium NR-31916 incubated for 18 to 20 hrs under aerobic condition by CLSI protocol based broth microdilution assay; format: functional; settings: time hrs 18-20; outline: as §2
# Enterococcus faecium [15] = assay: Antibacterial activity against Enterococcus faecium HM968 incubated for 18 to 20 hrs under aerobic condition by CLSI protocol based broth microdilution assay; format: functional; settings: time hrs 18-20; outline: as §2
# [16] = Dose normalized AUC in ICR mouse at 10 mg/kg, po administered via gavage and measured after 10 to 1440 mins by LC/MS/MS analysis; format: ADME, organism-based; settings: in vivo, time 10-1440 min; outline: as §1
# [17] = Cytotoxicity against human Caco2 cells incubated for 2 hrs by MTS assay; format: cell-based; settings: Caco-2 cells
# Outline: (§4)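 Caco-2 cells maintained in DMEM with 10% FBS, non-essential amino acids and penicillin-streptomycin at 37 °C, 5% CO₂. Compound exposure for 2 h in serum-free medium at several concentrations; DMSO-matched controls. Viability expressed relative to DMSO controls (mean ± SD), and CC₅₀ derived.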
# [18] = Cmax in ICR mouse at 10 mg/kg, po administered via gavage and measured after 30 mins by LC/MS/MS analysis; format: ADME, organism-based; design: route oral, dose 10 mg/kg, time 10-1440; settings: in vivo, 0.5 h; outline: as §1
# Caco-2 = assay: Cytotoxicity against human Caco2 cells at 128 ug/ml incubated for 2 hrs by MTS assay; format: cell-based; settings: caco-2, 2 h, dose 128 µg/ml; outline: as §4
# Enterococcus faecalis [19] = assay: Antibacterial activity against Enterococcus faecalis HM-334 incubated for 18 to 20 hrs under aerobic condition by CLSI protocol based broth microdilution assay; format: functional; settings: time hrs 18-20; outline: as §2
# Enterococcus faecium [20] = assay: Bacteriostatic activity against Enterococcus faecium ATCC 700221 assessed as reduction in bacterial burden at 5 times MIC preincubated for 24 hrs followed by replating on soya agar plates and measured after 16 hrs by time-kill assay; format: functional, organism-based
# Outline: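 E. faecium ATCC 700221 overnight culture diluted in trypticase soy broth to 3.5 × 10⁶ CFU/mL. […] Samples taken at 2, 4, 6, 8, 12 and 24 h, diluted in PBS and plated on trypticase soy agar. Colonies counted after 16 h at 37 °C. Detection limit 100 CFU/mL. Two-way ANOVA with Dunnett's test.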
# [21] = Apparent permeability across apical to basolateral side in human Caco2 cells; format: ADME, cell-based; settings: caco-2
# Outline: (§5)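 Bi-directional Caco-2 monolayer permeability, run at Eurofins: donor at pH 6.5, receiver at pH 7.4, both A→B and B→A. Papp derived from receiver concentration at the end point, incubation time, monolayer area and mid-point donor concentration. Concentrations taken as peak areas.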
# Enterococcus faecium [22] = assay: Antibacterial activity against Enterococcus faecium NR-28978 incubated for 18 to 20 hrs under aerobic condition by CLSI protocol based broth microdilution assay; format: functional; settings: time hrs 18-20; outline: as §2
# [23] = Aqueous solubility of compound in pH 7.4 PBS measured at 24 hrs by HPLC analysis; format: physicochemical; settings: buffer, pH 7.4, 24 h
# Outline: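 HPLC principal-peak area of the buffer sample compared with a 200 μM calibration standard in methanol/water 60/40.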
# [24] = Metabolic stability in human liver microsomes assessed as compound remaining measured after 60 mins; format: ADME, Microsome; settings: 1 h
# Outline: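 Human liver microsomes at 0.1 mg/mL, 37 °C. Percent parent remaining at 60 min, mean of 2 replicates.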
# Enterococcus faecium [25] = assay: Inhibition of carbonic anhydrase in Enterococcus faecium ATCC 700221 assessed as antibacterial activity incubated for 18 to 20 hrs in presence of ambient air by CLSI protocol based broth microdilution assay; settings: time hrs 18-20; outline: as §3
# [26] = Apparent permeability across basolateral to apical side in human Caco2 cells; format: ADME, cell-based; settings: caco-2; outline: as §5
# [27] = Half life in human liver microsomes after 60 mins; format: ADME, Microsome; settings: 1 h
# Enterococcus faecium [28] = assay: Antibacterial activity against Enterococcus faecium NR-32065 incubated for 18 to 20 hrs under aerobic condition by CLSI protocol based broth microdilution assay; format: functional; settings: time hrs 18-20; outline: as §2
# Enterococcus faecalis [29] = assay: Antibacterial activity against Enterococcus faecalis NR-31970 incubated for 18 to 20 hrs under aerobic condition by CLSI protocol based broth microdilution assay; format: functional, organism-based; settings: time hrs 18-20; outline: as §2
# Enterococcus faecalis [30] = assay: Antibacterial activity against Enterococcus faecalis NR-31975 incubated for 18 to 20 hrs under aerobic condition by CLSI protocol based broth microdilution assay; format: functional, organism-based; settings: time hrs 18-20; outline: as §2
# Enterococcus faecium [31] = assay: Antibacterial activity against Enterococcus faecium ATCC 700221 by CLSI protocol based assay; format: functional; outline: as §2
MIC (Enterococcus faecium [2]) [µg/mL],MIC (Enterococcus faecium [5]) [µg/mL],inhibition (Enterococcus faecium [7]),MIC (Enterococcus faecium [8]) [µg/mL],MIC (Enterococcus faecium [9]) [µg/mL],MIC (Enterococcus faecium [11]) [µg/mL],MIC (Enterococcus faecium [12]) [µg/mL],MIC (Enterococcus faecalis [13]) [µg/mL],MIC (Enterococcus faecium [14]) [µg/mL],MIC (Enterococcus faecium [15]) [µg/mL],MIC (Enterococcus faecalis [19]) [µg/mL],Papp [21],MIC (Enterococcus faecium [22]) [µg/mL],solubility [23] [µM],Stabilty [24] [%],inhibition (Enterococcus faecium [25]),Papp [26],SMILES,CC50 at 2 h [17] [µg/mL],Activity (Caco-2),Activity (Enterococcus faecium [20]),further results
0.03,0.015,inactive,0.007,0.015,0.015,0.007,0.03,0.03,0.03,0.007,6.5 10^-6 cm/s,0.06,32.8,62,Active,14.1 10^-6 cm/s,NS(=O)(=O)c1nnc(NC(=O)CCC2CCCCC2)s1,> 128,Non-Toxic,Active,Cp [1]: 184 ng/mL; dose excreted at 24 h [3]: 100%; Tmax [4]: 0.5 h; MRT [6]: 1.35 h; AUC(0-inf) [10]: 562 ng·h/mL; AUC/dose [16]: 56 kg·ng·h/mL/mg; Cmax [18]: 456 ng/mL; t1/2 [27]: 1.23 h; MIC (Enterococcus faecium [28]): 0.015 µg/mL; Activity (Enterococcus faecalis [29]): Active; Activity (Enterococcus faecalis [30]): Active
–,–,–,–,–,–,–,–,–,–,–,–,–,–,–,–,–,CCOc1ccc2nc(S(N)(=O)=O)sc2c1 [ETHOXZOLAMIDE],–,–,–,MIC (Enterococcus faecium [31]): 1 µg/mL
–,–,–,–,–,–,–,–,–,–,–,–,–,–,–,–,–,CC(=O)/N=c1/sc(S(N)(=O)=O)nn1C [METHAZOLAMIDE],–,–,–,MIC (Enterococcus faecium [31]): 4 µg/mL
2,1,inactive,2,4,2,1,0.5,1,1,4,< 0.17 10^-6 cm/s,2,126.6,86,Active,< 0.17 10^-6 cm/s,NS(=O)(=O)c1nnc(NC(=O)CN2CCOCC2)s1,> 128,Non-Toxic,Active,t1/2 [27]: 4.95 h; MIC (Enterococcus faecium [28]): 2 µg/mL
